Values after ≈ are worked out from the molar mass of the structure shown.
Experiments:
Assay type in all cases: functional
Pseudomonas aeruginosa [1] = test: Antimicrobial activity against ampD, ampDh2, ampDh3 and ampG deficient Pseudomonas aeruginosa PAO1 harboring pUCP24 conferring resistance to gentamycin after 16 to 20 hrs by broth microdilution method
Summary of the method: (§1)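 CLSI broth microdilution in Mueller-Hinton broth, serial 2-fold antibiotic dilutions. Inoculum about 10^4 cells per well, taken from starter cultures grown to OD600 0.5. MIC was the lowest antibiotic concentration preventing growth after 16 to 20 h at 37°C. Each MIC was determined in triplicate.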

Pseudomonas aeruginosa [2] = test: Antimicrobial activity against ampG deficient Pseudomonas aeruginosa PAK harboring pZY0901 conferring resistance to gentamycin after 16 to 20 hrs by broth microdilution method; summary of the method: as §1
Pseudomonas aeruginosa [3] = test: Antimicrobial activity against ampG, ampGh1 deficient Pseudomonas aeruginosa PAO1 after 16 to 20 hrs by broth microdilution method; summary of the method: as §1
Pseudomonas aeruginosa [4] = test: Antimicrobial activity against ampG deficient Pseudomonas aeruginosa PAO1 harboring pUCP24 conferring resistance to gentamycin after 16 to 20 hrs by broth microdilution method in presence of 120 uM carbonyl cyanide m-chlorophenyl-hydrazone
Summary of the method: (§2)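 CLSI broth microdilution in Mueller-Hinton broth with serial antibiotic dilutions. CCCP was added from a 10 mM DMSO stock to 120 μM final, then the bacterial culture was added as inoculum (about 10^4 cells from OD600 0.5 starter cultures). MIC was the lowest concentration preventing growth after 16 to 20 h at 37°C, run in triplicate.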

Pseudomonas aeruginosa [5] = test: Antimicrobial activity against Pseudomonas aeruginosa PAK after 16 to 20 hrs by broth microdilution method in presence of 120 uM carbonyl cyanide m-chlorophenyl-hydrazone
Summary of the method: (§3)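 CLSI broth microdilution in Mueller-Hinton broth with CCCP added from a 10 mM DMSO stock to 120 μM final, alongside 2-fold serial antibiotic dilutions. Inoculum from starter cultures grown to OD600 0.5. MIC is the lowest concentration preventing growth after 16-20 h at 37°C. Triplicate.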

Pseudomonas aeruginosa [6] = test: Antimicrobial activity against ampG deficient Pseudomonas aeruginosa PAK harboring pUCP24 conferring resistance to gentamycin after 16 to 20 hrs by broth microdilution method; summary of the method: as §1
Escherichia coli [7] = test: Antimicrobial activity against tetracycline resistant Escherichia coli SNO301-1 harboring pEC1C carrying ampC, ampR from Enterobacter cloacae after 16 to 20 hrs by broth microdilution method
Summary of the method: (§4)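 CLSI broth microdilution: serial 2-fold β-lactam dilutions in Mueller-Hinton broth, inoculum about 10^4 cells from starter cultures at OD600 0.5; MIC read as lowest concentration preventing growth after 16 to 20 h at 37°C; triplicate determinations.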

Pseudomonas aeruginosa [8] = test: Antimicrobial activity against ampG deficient Pseudomonas aeruginosa PAO1 harboring pUCP24 conferring resistance to gentamycin after 16 to 20 hrs by broth microdilution method; summary of the method: as §1
Pseudomonas aeruginosa [9] = test: Antimicrobial activity against ampG deficient Pseudomonas aeruginosa PAO1 harboring pZY0901 conferring resistance to gentamycin after 16 to 20 hrs by broth microdilution method in presence of 120 uM carbonyl cyanide m-chlorophenyl-hydrazone; summary of the method: as §2
Pseudomonas aeruginosa [10] = test: Antimicrobial activity against ampD, ampDh2, ampDh3 and ampG deficient Pseudomonas aeruginosa PAO1 harboring pUCP24 conferring resistance to gentamycin after 16 to 20 hrs by broth microdilution method in presence of 120 uM carbonyl cyanide m-chlorophenyl-hydrazone; summary of the method: as §2
Pseudomonas aeruginosa [11] = test: Antimicrobial activity against Pseudomonas aeruginosa PAK after 16 to 20 hrs by broth microdilution method
Summary of the method: (§5)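 CLSI broth microdilution: 2-fold serial antibiotic dilutions in Mueller-Hinton broth, inoculated with about 10^4 cells per 100 μl from starter cultures grown to OD600 0.5. MIC is the lowest concentration preventing growth after 16-20 h at 37°C. Triplicate.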

Pseudomonas aeruginosa [12] = test: Antimicrobial activity against ampG deficient Pseudomonas aeruginosa PAO1 after 16 to 20 hrs by broth microdilution method in presence of 120 uM carbonyl cyanide m-chlorophenyl-hydrazone; summary of the method: as §2
Pseudomonas aeruginosa [13] = test: Antimicrobial activity against ampG, ampGh1 deficient Pseudomonas aeruginosa PAO1 after 16 to 20 hrs by broth microdilution method in presence of 120 uM carbonyl cyanide m-chlorophenyl-hydrazone; summary of the method: as §2
Pseudomonas aeruginosa [14] = test: Antimicrobial activity against ampG deficient Pseudomonas aeruginosa PAK harboring pUCP24 conferring resistance to gentamycin after 16 to 20 hrs by broth microdilution method in presence of 120 uM carbonyl cyanide m-chlorophenyl-hydrazone; summary of the method: as §2
Pseudomonas aeruginosa [15] = test: Antimicrobial activity against ampGh1 deficient Pseudomonas aeruginosa PAO1 after 16 to 20 hrs by broth microdilution method in presence of 120 uM carbonyl cyanide m-chlorophenyl-hydrazone
Summary of the method: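 Serial 2-fold dilutions of β-lactam in Mueller-Hinton broth with CCCP added from a 10 mM DMSO stock to 120 μM final; inoculum about 10^4 cells from cultures grown to OD600 0.5; MIC taken as lowest concentration preventing growth after 16 to 20 h at 37°C; triplicate.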

Pseudomonas aeruginosa [16] = test: Antimicrobial activity against Pseudomonas aeruginosa PAO1 after 16 to 20 hrs by broth microdilution method in presence of 120 uM carbonyl cyanide m-chlorophenyl-hydrazone; summary of the method: as §3
Pseudomonas aeruginosa [17] = test: Antimicrobial activity against ampG deficient Pseudomonas aeruginosa PAO1 harboring pZY0908 conferring resistance to gentamycin after 16 to 20 hrs by broth microdilution method; summary of the method: as §1
Pseudomonas aeruginosa [18] = test: Antimicrobial activity against ampGh1 deficient Pseudomonas aeruginosa PAK after 16 to 20 hrs by broth microdilution method in presence of 120 uM carbonyl cyanide m-chlorophenyl-hydrazone; summary of the method: as §2
Escherichia coli [19] = test: Antimicrobial activity against gentamycin resistant Escherichia coli SNO301-1 harboring pEC1C carrying ampC, ampR from Enterobacter cloacae after 16 to 20 hrs by broth microdilution method; summary of the method: as §4
Pseudomonas aeruginosa [20] = test: Antimicrobial activity against ampD, ampDh2, ampDh3 and ampG deficient Pseudomonas aeruginosa PAO1 after 16 to 20 hrs by broth microdilution method in presence of 120 uM carbonyl cyanide m-chlorophenyl-hydrazone; summary of the method: as §2
Pseudomonas aeruginosa [21] = test: Antimicrobial activity against ampD, ampDh2, ampDh3 and ampG deficient Pseudomonas aeruginosa PAO1 after 16 to 20 hrs by broth microdilution method; summary of the method: as §1
Pseudomonas aeruginosa [22] = test: Antimicrobial activity against ampG, ampGh1 deficient Pseudomonas aeruginosa PAK after 16 to 20 hrs by broth microdilution method in presence of 120 uM carbonyl cyanide m-chlorophenyl-hydrazone; summary of the method: as §2
Escherichia coli [23] = test: Antimicrobial activity against kanamycin resistant Escherichia coli SNO301-1 harboring pEC1C carrying ampC, ampR from Enterobacter cloacae after 16 to 20 hrs by broth microdilution method; summary of the method: as §4
Pseudomonas aeruginosa [24] = test: Antimicrobial activity against ampG deficient Pseudomonas aeruginosa PAO1 after 16 to 20 hrs by broth microdilution method; summary of the method: as §1
Pseudomonas aeruginosa [25] = test: Antimicrobial activity against ampG deficient Pseudomonas aeruginosa PAK after 16 to 20 hrs by broth microdilution method in presence of 120 uM carbonyl cyanide m-chlorophenyl-hydrazone; summary of the method: as §2
Pseudomonas aeruginosa [26] = test: Antimicrobial activity against ampD, ampDh2, ampDh3 and ampGh1 deficient Pseudomonas aeruginosa PAO1 after 16 to 20 hrs by broth microdilution method; summary of the method: as §1
Pseudomonas aeruginosa [27] = test: Antimicrobial activity against ampGh1 deficient Pseudomonas aeruginosa PAK after 16 to 20 hrs by broth microdilution method; summary of the method: as §1
Pseudomonas aeruginosa [28] = test: Antimicrobial activity against ampD, ampDh2, ampDh3 deficient Pseudomonas aeruginosa PAO1 after 16 to 20 hrs by broth microdilution method in presence of 120 uM carbonyl cyanide m-chlorophenyl-hydrazone; summary of the method: as §2
Pseudomonas aeruginosa [29] = test: Antimicrobial activity against ampG, ampGh1 deficient Pseudomonas aeruginosa PAK after 16 to 20 hrs by broth microdilution method; summary of the method: as §1
Pseudomonas aeruginosa [30] = test: Antimicrobial activity against ampG deficient Pseudomonas aeruginosa PAK after 16 to 20 hrs by broth microdilution method; summary of the method: as §1
Pseudomonas aeruginosa [31] = test: Antimicrobial activity against Pseudomonas aeruginosa PAO1 after 16 to 20 hrs by broth microdilution method; summary of the method: as §5
Pseudomonas aeruginosa [32] = test: Antimicrobial activity against ampD, ampDh2, ampDh3 and ampG deficient Pseudomonas aeruginosa PAO1 harboring pZY0901 conferring resistance to gentamycin after 16 to 20 hrs by broth microdilution method in presence of 120 uM carbonyl cyanide m-chlorophenyl-hydrazone; summary of the method: as §2
Pseudomonas aeruginosa [33] = test: Antimicrobial activity against ampGh1 deficient Pseudomonas aeruginosa PAO1 after 16 to 20 hrs by broth microdilution method; summary of the method: as §1
Pseudomonas aeruginosa [34] = test: Antimicrobial activity against ampG deficient Pseudomonas aeruginosa PAK harboring pZY0901 conferring resistance to gentamycin after 16 to 20 hrs by broth microdilution method in presence of 120 uM carbonyl cyanide m-chlorophenyl-hydrazone; summary of the method: as §2
Pseudomonas aeruginosa [35] = test: Antimicrobial activity against ampD, […], ampDh2 deficient Pseudomonas aeruginosa PAO1 after 16 to 20 hrs by broth microdilution method; summary of the method: as §1
Pseudomonas aeruginosa [36] = test: Antimicrobial activity against ampD, ampDh2, ampDh3 and ampG deficient Pseudomonas aeruginosa PAO1 harboring pZY0901 conferring resistance to gentamycin after 16 to 20 hrs by broth microdilution method; summary of the method: as §1
Pseudomonas aeruginosa [37] = test: Antimicrobial activity against ampD, ampDh2, ampDh3 and ampGh1 deficient Pseudomonas aeruginosa PAO1 after 16 to 20 hrs by broth microdilution method in presence of 120 uM carbonyl cyanide m-chlorophenyl-hydrazone; summary of the method: as §2
Pseudomonas aeruginosa [38] = test: Antimicrobial activity against ampG deficient Pseudomonas aeruginosa PAO1 harboring pZY0901 conferring resistance to gentamycin after 16 to 20 hrs by broth microdilution method; summary of the method: as §1

Compound	MIC (Pseudomonas aeruginosa [1]) [µg/mL]	MIC (Pseudomonas aeruginosa [2]) [µg/mL]	MIC (Pseudomonas aeruginosa [3]) [µg/mL]	MIC (Pseudomonas aeruginosa [6]) [µg/mL]	MIC (Pseudomonas aeruginosa [8]) [µg/mL]	MIC (Pseudomonas aeruginosa [11]) [µg/mL]	MIC (Pseudomonas aeruginosa [17]) [µg/mL]	MIC (Pseudomonas aeruginosa [21]) [µg/mL]	MIC (Pseudomonas aeruginosa [24]) [µg/mL]	MIC (Pseudomonas aeruginosa [26]) [µg/mL]	MIC (Pseudomonas aeruginosa [27]) [µg/mL]	MIC (Pseudomonas aeruginosa [29]) [µg/mL]	MIC (Pseudomonas aeruginosa [30]) [µg/mL]	MIC (Pseudomonas aeruginosa [31]) [µg/mL]	MIC (Pseudomonas aeruginosa [33]) [µg/mL]	MIC (Pseudomonas aeruginosa [35]) [µg/mL]	MIC (Pseudomonas aeruginosa [36]) [µg/mL]	MIC (Pseudomonas aeruginosa [38]) [µg/mL]	other results
CO/N=C(\C(=O)N[C@@H]1C(=O)N2C(C(=O)O)=C(COC(C)=O)CS[C@H]12)c1csc(N)n1 [CEFOTAXIME]	4 (≈ 8.78 µM)	512 (≈ 1120 µM)	8 (≈ 17.6 µM)	4 (≈ 8.78 µM)	8 (≈ 17.6 µM)	8 (≈ 17.6 µM)	8 (≈ 17.6 µM)	4 (≈ 8.78 µM)	8 (≈ 17.6 µM)	256 (≈ 562 µM)	8 (≈ 17.6 µM)	8 (≈ 17.6 µM)	8 (≈ 17.6 µM)	16 (≈ 35.1 µM)	16 (≈ 35.1 µM)	512 (≈ 1120 µM)	512 (≈ 1120 µM)	256 (≈ 562 µM)	MIC (Pseudomonas aeruginosa [4]): 4 µg/mL; MIC (Pseudomonas aeruginosa [5]): 8 µg/mL; MIC (Escherichia coli [7]): < 2 µg/mL; MIC (Pseudomonas aeruginosa [9]): 128 µg/mL; MIC (Pseudomonas aeruginosa [10]): 4 µg/mL; MIC (Pseudomonas aeruginosa [12]): 4 µg/mL; MIC (Pseudomonas aeruginosa [13]): 4 µg/mL; MIC (Pseudomonas aeruginosa [14]): 4 µg/mL; MIC (Pseudomonas aeruginosa [15]): 8 µg/mL; MIC (Pseudomonas aeruginosa [16]): 8 µg/mL; MIC (Pseudomonas aeruginosa [18]): 8 µg/mL; MIC (Escherichia coli [19]): 32 µg/mL (≈ 70.3 µM); MIC (Pseudomonas aeruginosa [20]): 4 µg/mL; MIC (Pseudomonas aeruginosa [22]): 4 µg/mL; MIC (Escherichia coli [23]): 64 µg/mL (≈ 141 µM); MIC (Pseudomonas aeruginosa [25]): 4 µg/mL; MIC (Pseudomonas aeruginosa [28]): 64 µg/mL; MIC (Pseudomonas aeruginosa [32]): 64 µg/mL; MIC (Pseudomonas aeruginosa [34]): 256 µg/mL; MIC (Pseudomonas aeruginosa [37]): 64 µg/mL
CC(C)(O/N=C(\C(=O)N[C@@H]1C(=O)N2C(C(=O)[O-])=C(C[n+]3ccccc3)CS[C@H]12)c1csc(N)n1)C(=O)O [CEFTAZIDIME]	1 (≈ 1.83 µM)	32 (≈ 58.5 µM)	1 (≈ 1.83 µM)	1 (≈ 1.83 µM)	1 (≈ 1.83 µM)	1 (≈ 1.83 µM)	1 (≈ 1.83 µM)	1 (≈ 1.83 µM)	1 (≈ 1.83 µM)	32 (≈ 58.5 µM)	1 (≈ 1.83 µM)	1 (≈ 1.83 µM)	1 (≈ 1.83 µM)	1 (≈ 1.83 µM)	1 (≈ 1.83 µM)	32 (≈ 58.5 µM)	32 (≈ 58.5 µM)	16 (≈ 29.3 µM)	
